Screens as filed in PubChem BioAssay.
Only some compounds are listed: those with a hit (about 2.9% of all), similar ones and a draw of the others.
SIAE inh: human SIAE inhibitors, primary screen, biochemical, fluorescence polarization, FP-Rh probe, 1536-well HTS. Sialate O-acetylesterase (Homo sapiens), Q9HAT2. SIAE FP-Rh probe binding. inhibition, % at 9.66 µM. 370,000 tested, 0.69% active;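 active = inhibition above a cutoff: mean of compounds within the control limits plus 3 SD of those, cut at about 17% in these data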;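 note: 0% = plate median of compound wells and 100% = probe without SIAE protein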
ATG4B inhibitor: ATG4B protease inhibitors, primary screen, biochemical, fluorescence, uHTS; Cysteine protease ATG4B (Homo sapiens), Q9Y4P1; ATG4B cleavage of LC3-PLA2, NBD-HPC fluorescence, 1 h; inhibition, % at 8.33 µM; 340,000 tested, 0.51% active; in the data active = inhibition above about 40%
ABHD4 inh: ABHD4 inhibitors, primary screen, biochemical, fluorescence polarization, mouse. purified mABHD4, FP-Rh probe fluorescence polarization. inhibition, % at 8.92 µM. 370,000 tested, 0.54% active;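 active = inhibition exceeding the mean over every tested compound plus 3 SD, cut at about 30% in these data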;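 note: 0% = plate median of compound wells and 100% = S159A mutant with DMSO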
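System: mouse ABHD4 enzyme, wild type / Medium: HEPES pH 7.0, NaCl, Pluronic buffer / Reagent: FP-Rh activity-based fluorescent probe / Control set: S159A mutant high control, sample median low control / Detection: fluorescence polarization with parallel and perpendicular emission, 525/598 nm / Schedule: 45 min + 60 min at 25 °C / Compound dosing: 8.92 µM, single dose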
PRMT1 inh: PRMT1 methyltransferase inhibitors, primary screen, biochemical, fluorescence polarization. Protein arginine N-methyltransferase 1 (Homo sapiens), Q99873. recombinant PRMT1, activity-based probe fluorescence polarization. AID 652257, 2013. inhibition, % at 2.79 µM. 370,000 tested, 1.3% active;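 active = inhibition above about 21% made by adding two undisclosed values, limit read from the data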
Target sequence (Q99873 whole entry, looked up): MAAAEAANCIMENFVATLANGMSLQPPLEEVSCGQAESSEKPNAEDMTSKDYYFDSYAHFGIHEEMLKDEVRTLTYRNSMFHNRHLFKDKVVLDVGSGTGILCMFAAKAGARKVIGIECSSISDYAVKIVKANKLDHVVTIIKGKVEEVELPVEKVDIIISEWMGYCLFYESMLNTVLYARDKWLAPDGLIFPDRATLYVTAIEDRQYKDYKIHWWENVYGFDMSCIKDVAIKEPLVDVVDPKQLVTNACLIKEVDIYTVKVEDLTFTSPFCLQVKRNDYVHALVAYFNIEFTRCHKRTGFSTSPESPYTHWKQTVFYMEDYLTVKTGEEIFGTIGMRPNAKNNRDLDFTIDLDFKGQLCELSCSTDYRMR
TCR-CD3 inh: inhibitors of human TCR-CD3 interaction, primary screen, biochemical, fluorescence, TAMRA-labeled TCR probe; T-cell receptor (TCR); inhibition, % at 9.4 µM; 360,000 tested, 0.37% active; in the data active = inhibition above about 19%;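 note: recombinant mutant TCR 2C K166C tagged with TAMRA read by polarization; 0% = receptor in buffer alone and 100% = receptor with positive control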
HTRA1 inhibitor: HTRA1 serine protease inhibitors, primary screen, biochemical, fluorescence polarization, HTS; inhibition, % at 5.96 µM; Q92743; recombinant HTRA1, FP-rhodamine activity-based probe; AID 504803, 2011; 340,000 tested, 0.5% active; in the data active = inhibition above about 36%;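 note: 0% = enzyme with DMSO and 100% = wells lacking enzyme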
SIAE confirm: human SIAE inhibitors, retest, confirmation, biochemical, fluorescence polarization, FP-Rh probe, triplicate; shares compounds with SIAE inh; SIAE FP-Rh activity-based probe; inhibition, % at 9.66 µM; 2,300 tested, 13% active;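 active = mean inhibition of the replicates above the hit cutoff set in the primary screen, cut at about 17% in these data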;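 note: 0% = SIAE with DMSO and probe and 100% = probe without SIAE; inhibitors lower polarization as more probe stays unbound to SIAE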
* hit, by the source's call; . = not tested or not shown.

SMILES	SIAE inh	ATG4B inhibitor	ABHD4 inh	PRMT1 inh	TCR-CD3 inh	HTRA1 inhibitor	SIAE confirm
CC1(c2ccc(Cl)cc2Cl)NC(=O)N(CC(=O)Nc2ccc3[nH]c(=O)[nH]c3c2)C1=O (configuration not stated)	24*	-8	2	-2	11	-3	2
COCCN1C(=O)C2=C(C1=O)C1N(C)c3ccccc3[C@@]13C[C@@H](CO)N(S(=O)(=O)c1ccc(OC)cc1)C3=N2 (some centres not stated)	2	.	4	1	.	.	.
Cc1n[nH]c(=S)n(/N=C/c2cccs2)c1=O	19*	-2	1	-4	-4	2	-2
O=S(=O)(CC1NCc2cc(F)ccc21)NCCc1ccccc1 (configuration not stated)	6	.	-5	-1	.	.	.
O=C(Nc1ccn(CCCNCC2CCCO2)c(=O)n1)OCc1ccccc1 (configuration not stated)	1	0	-9	3	-1	12	.
CCc1ccc[n+](-c2[nH]c(=O)sc2/C=N/N=C(\[O-])CCn2c3ccccc3c3ccccc32)c1	-5	-4	7	11	-6	14	.
COc1ccc(CN(CCN2CCOCC2)C(=O)c2cccc(F)c2F)cc1OC	5	.	4	-1	.	.	.
O=C(CN1NS(=O)(=O)c2ccccc2C1=O)Nc1ccccc1OC(F)F	19*	-11	3	-1	6	-1	2
CC(C(Sc1ccccc1N)c1ccccc1)[N+](=O)[O-] (configuration not stated)	17*	-4	11	53*	-4	-1	10
CCCCC(=O)N(Cc1ccc2c(c1)OCO2)Cc1nc2ccccc2c(=O)[nH]1	5	-7	-6	0	5	-2	.
Cc1cc(C)nc(SCCN(C)C)n1	6	5	4	0	6	12	.
COC(=O)[C@H](C)NC(=O)Nc1ccccc1F	-1	0	-3	2	-5	-9	.
Clc1ccc(N/N=C/c2ccncc2)cc1Cl	24*	9	7	0	3	-6	19*
O=C(Nc1ccc(F)cc1)Nc1csc2ccccc12	17	6	-11	0	-6	.	.
CCCc1c(C(=O)NNc2ccccc2OC)cnn1-c1ccccc1	18*	-2	3	-3	-6	9	3
Cc1cccc(/C=C/C(=O)c2ccc(NC3=NCCCS3)cc2)c1	53*	16	-5	5	-3	-38	2
Cc1c(NC(=O)C2CCCN(S(=O)(=O)c3ccc(Cl)s3)C2)c(=O)n(-c2ccccc2)n1C (configuration not stated)	-2	.	-12	7	.	.	.
Cc1ccccc1-c1nn(-c2ccc(F)cc2F)cc1CNCCCN(C)C	18*	6	2	-3	12	4	7
Cc1ccc(C(=O)N/C(=C/c2ccc(Cl)cc2)C(=O)NCC2CCCO2)cc1 (configuration not stated)	29*	-9	1	-3	-2	1	-4
O=c1c(Cc2c(F)cccc2Cl)c(O)ccn1CCc1c[nH]c2ccccc12	23*	-6	3	0	-2	-1	5
COc1cc(OC)cc(-c2nc(-c3ccccc3OC)no2)c1	2	-3	2	0	-4	0	.
CCOC(=O)[C@]12CCCC=C1N(CCCOC)C(=O)[C@@H]2CC(=O)N1CCC(c2ccccc2)CC1	1	.	3	3	.	.	.
CCCCNC(=O)CCC(=O)Nc1ccc2nc(N3CCOCC3)cc(C)c2c1	24*	0	-1	-1	-3	-5	-1
O=C(Nc1ccc(Cl)cc1C(F)(F)F)c1ccccc1Cl	29*	13	-3	-3	-8	-8	-5
